Test results published in ChEMBL document CHEMBL4251702, “Potential Antimicrobial Isopropanol-Conjugated Carbazole Azoles as Dual Targeting Inhibitors of Enterococcus faecalis” (ACS Med Chem Lett, 2018).
≈ marks a conversion by molar mass, not a printed value. Calls of active or inactive are those of the source. The calls are words filed in the database; no cut-off is given here.

Legend:
Staphylococcus aureus [1] = assay: Antimicrobial activity against Staphylococcus aureus after 24 hrs by two-fold serial dilution method; assay type: functional, organism-based
Klebsiella pneumoniae [2] = assay: Antimicrobial activity against Klebsiella pneumoniae after 24 hrs by two-fold serial dilution method; assay type: functional, organism-based
Escherichia coli [3] = assay: Antimicrobial activity against Escherichia coli ATCC 25922 after 24 hrs by two-fold serial dilution method; assay type: functional, organism-based
Escherichia coli [4] = assay: Antimicrobial activity against Escherichia coli after 24 hrs by two-fold serial dilution method; assay type: functional, organism-based
Staphylococcus aureus [5] = assay: Antimicrobial activity against Staphylococcus aureus ATCC 29213 after 24 hrs by two-fold serial dilution method; assay type: functional, organism-based
Staphylococcus aureus [6] = assay: Antimicrobial activity against Staphylococcus aureus ATCC 25923 after 24 hrs by two-fold serial dilution method; assay type: functional, organism-based
Staphylococcus aureus [7] = assay: Antimicrobial activity against methicillin-resistant Staphylococcus aureus after 24 hrs by two-fold serial dilution method; assay type: functional, organism-based
Pseudomonas aeruginosa [8] = assay: Antimicrobial activity against Pseudomonas aeruginosa after 24 hrs by two-fold serial dilution method; assay type: functional, organism-based
Enterococcus faecalis [9] = assay: Antimicrobial activity against Enterococcus faecalis after 24 hrs by two-fold serial dilution method; assay type: functional
Acinetobacter baumannii [10] = assay: Antimicrobial activity against Acinetobacter baumannii after 24 hrs by two-fold serial dilution method; assay type: functional, organism-based
Pseudomonas aeruginosa [11] = assay: Antimicrobial activity against Pseudomonas aeruginosa ATCC 27853 after 24 hrs by two-fold serial dilution method; assay type: functional
Candida parapsilosis = assay: Antifungal activity against Candida parapsilosis ATCC 22019 after 24 hrs by two-fold serial dilution method; assay type: functional
Aspergillus fumigatus = assay: Antifungal activity against Aspergillus fumigatus after 24 hrs by two-fold serial dilution method; assay type: functional
Enterococcus faecalis [12] = assay: Bactericidal activity against Enterococcus faecalis assessed as log reduction in bacterial colonies at 4 times MIC measured within 1 hr by time-kill assay; assay type: functional
Summary of the method: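 Viable counts of E. faecalis were expressed as log CFU/mL and followed over the first hour of exposure at 4 × MIC. A positive-control drug was run alongside.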

Escherichia coli [13] = assay: Induction of membrane disruption in Escherichia coli ATCC 25922 at 12 times MIC measured every 10 mins for 60 mins by propidium iodide staining based fluorescence assay; assay type: functional, organism-based
Summary of the method: (§1)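 Membrane permeabilization was tracked by propidium iodide, which enters compromised cells and fluoresces on binding DNA. Fluorescence of bacteria with compound plus PI was recorded over 60 min, against two control groups. Strains were E. faecalis and E. coli ATCC 25922.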

Enterococcus faecalis [14] = assay: Induction of membrane disruption in Enterococcus faecalis at 12 times MIC measured every 10 mins for 60 mins by propidium iodide staining based fluorescence assay; assay type: functional, organism-based; summary of the method: as §1
[15] = Cytotoxicity against mouse RAW264.7 cells assessed as cell viability at 128 ug/ml after 24 hrs by MTT assay relative to control; assay type: cell-based; conditions: read-out: Activity
Summary of the method: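 Normal mouse macrophage RAW264.7 cells were exposed to the compound up to 128 μg/mL for 24 h, and viability was read by MTT. Each bar is the mean of three parallels, with error bars of one standard deviation.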

DNA [16] = assay: Binding affinity to Enterococcus faecalis DNA assessed as DNA intercalation by UV-vis absorption spectrophotometric method; assay type: nucleic-acid assay
Summary of the method: (§2)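 Genomic DNA was isolated from drug-resistant E. faecalis strains and examined in vitro with the compound by UV–vis absorption and by neutral red fluorescence spectroscopy.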

Enterococcus faecalis [17] = assay: Antimicrobial activity against Enterococcus faecalis after 11 passages measured at 24 hrs interval for 16 days by two-fold serial dilution method; assay type: functional
DNA [18] = assay: Binding affinity to Enterococcus faecalis DNA assessed as DNA intercalation by neutral red dye based spectrofluorimetric method; assay type: nucleic-acid assay; summary of the method: as §2
Pseudomonas aeruginosa [19] = assay: Antimicrobial activity against Pseudomonas aeruginosa ATCC 27853 after 24 hrs under pH 4 to 11 by two-fold serial dilution method; assay type: functional, organism-based
Acinetobacter baumannii [20] = assay: Antimicrobial activity against Acinetobacter baumannii after 24 hrs under pH 4 to 11 by two-fold serial dilution method; assay type: functional, organism-based
[21] = Solubility of the compound in water; assay type: physicochemical; conditions: buffer
Staphylococcus aureus [22] = assay: Antimicrobial activity against Staphylococcus aureus after 24 hrs under pH 4 to 11 by two-fold serial dilution method; assay type: functional, organism-based
Escherichia coli [23] = assay: Antimicrobial activity against Escherichia coli after 24 hrs under pH 4 to 11 by two-fold serial dilution method; assay type: functional, organism-based
Staphylococcus aureus [24] = assay: Antimicrobial activity against Staphylococcus aureus ATCC 29213 after 24 hrs under pH 4 to 11 by two-fold serial dilution method; assay type: functional, organism-based
Staphylococcus aureus [25] = assay: Antimicrobial activity against Staphylococcus aureus ATCC 25923 after 24 hrs under pH 4 to 11 by two-fold serial dilution method; assay type: functional, organism-based
Escherichia coli [26] = assay: Antimicrobial activity against Escherichia coli ATCC 25922 after 24 hrs under pH 4 to 11 by two-fold serial dilution method; assay type: functional, organism-based
Klebsiella pneumoniae [27] = assay: Antimicrobial activity against Klebsiella pneumoniae after 24 hrs under pH 4 to 11 by two-fold serial dilution method; assay type: functional, organism-based
Pseudomonas aeruginosa [28] = assay: Antimicrobial activity against Pseudomonas aeruginosa after 24 hrs under pH 4 to 11 by two-fold serial dilution method; assay type: functional, organism-based
Enterococcus faecalis [29] = assay: Antimicrobial activity against Enterococcus faecalis after 24 hrs under pH 4 to 11 by two-fold serial dilution method; assay type: functional, organism-based
Staphylococcus aureus [30] = assay: Antimicrobial activity against methicillin-resistant Staphylococcus aureus after 24 hrs under pH 4 to 11 by two-fold serial dilution method; assay type: functional, organism-based
Enterococcus faecalis [31] = assay: Antimicrobial activity against Enterococcus faecalis assessed as ratio of MIC after and before […] measured at 24 hrs interval for 16 days by two-fold serial dilution method; assay type: functional

Structure (SMILES) | Activity (Staphylococcus aureus [1]) | Activity (Klebsiella pneumoniae [2]) | Activity (Escherichia coli [3]) | Activity (Escherichia coli [4]) | Activity (Staphylococcus aureus [5]) | Activity (Staphylococcus aureus [6]) | Activity (Staphylococcus aureus [7]) | Activity (Pseudomonas aeruginosa [8]) | Activity (Enterococcus faecalis [9]) | Activity (Acinetobacter baumannii [10]) | Activity (Pseudomonas aeruginosa [11]) | further results
OC(Cn1cncn1)Cn1c2ccccc2c2ccccc21 (centres undefined) | Active | Active | Active | Active | Active | Active | Active | Active | Active | Active | Active | –
OC(Cn1cncn1)Cn1c2ccccc2c2ccc(Br)cc21 (centres undefined) | Active | Active | Active | Active | Active | Active | Active | Active | Active | Active | Active | –
OC(Cn1ccnc1-c1ccccc1)Cn1c2ccccc2c2ccccc21 (centres undefined) | inactive | inactive | inactive | inactive | inactive | inactive | inactive | inactive | inactive | inactive | inactive | –
OC(Cn1cncn1)(Cn1cncn1)c1ccc(F)cc1F | – | – | – | – | – | – | – | – | – | – | – | Activity (Candida parapsilosis): Active; Activity (Aspergillus fumigatus): Active
OC(Cn1cncn1)Cn1c2ccccc2c2cc(I)ccc21 (centres undefined) | Active | Active | Active | Active | Active | Active | Active | Active | Active | Active | Active | –
OC(Cn1cncn1)Cn1c2ccc(Cl)cc2c2cc(Cl)ccc21 (centres undefined) | Active | Active | Active | Active | Active | Active | Active | Active | – | Active | Active | Activity (Enterococcus faecalis [12]): >3 log10CFU/ml; Activity (Escherichia coli [13]): Active; MIC (Candida parapsilosis; Lodderomyces parapsilosis, ATCC 22019, 24 h): 4 µg/mL (≈ 11.1 µM); Activity (Enterococcus faecalis [14]): Active; MIC (Enterococcus faecalis [9]): 2 µg/mL (≈ 5.54 µM); MIC (Aspergillus fumigatus): 32 µg/mL (≈ 88.6 µM); viability at 24 h, 128 ug/ml [15]: > 80%; Activity (DNA [16]): Active; MIC (Enterococcus faecalis [17]): 2 to 8 µg/mL (≈ 5.54 to 22.1 µM); Activity (DNA [18]): Active
Cc1nccn1CC(O)Cn1c2ccccc2c2ccccc21 (centres undefined) | Active | Active | Active | Active | Active | Active | Active | Active | Active | Active | Active | –
Cc1ncc([N+](=O)[O-])n1CC(O)Cn1c2ccc(Br)cc2c2cc(Br)ccc21 (centres undefined) | – | – | – | – | – | – | – | – | – | – | – | MIC (Pseudomonas aeruginosa [11]; ATCC 27853, 24 h): 32 µg/mL (≈ 63 µM)
Cc1ncc([N+](=O)[O-])n1CC(O)Cn1c2ccccc2c2ccccc21 (centres undefined) | Active | Active | Active | Active | Active | Active | Active | Active | Active | Active | Active | Activity (Pseudomonas aeruginosa [19]): Active; Activity (Acinetobacter baumannii [20]): Active; solubility [21]: Soluble; Activity (Staphylococcus aureus [22]): Active; Activity (Escherichia coli [23]): Active; Activity (Staphylococcus aureus [24]): Active; Activity (Staphylococcus aureus [25]): Active; Activity (Escherichia coli [26]): Active; Activity (Klebsiella pneumoniae [27]): Active; Activity (Pseudomonas aeruginosa [28]): Active; Activity (Enterococcus faecalis [29]): Active; Activity (Staphylococcus aureus [30]): Active
CCn1cc(C(=O)O)c(=O)c2cc(F)c(N3CCNCC3)cc21 [NORFLOXACIN] | – | – | Active | – | Active | – | – | – | Active | – | – | Ratio (Enterococcus faecalis [31]): 16
O=[N+]([O-])c1cn(CC(O)Cn2c3ccccc3c3ccccc32)cn1 (centres undefined) | Active | Active | Active | Active | Active | Active | Active | Active | Active | Active | Active | –
CC(C)(C)c1ccc2c(c1)c1cc(C(C)(C)C)ccc1n2CC(O)Cn1cncn1 (centres undefined) | Active | Active | Active | Active | Active | Active | Active | Active | Active | Active | Active | –
OC(Cn1cncn1)Cn1c2ccc(Br)cc2c2cc(Br)ccc21 (centres undefined) | Active | Active | Active | Active | Active | Active | Active | Active | Active | Active | Active | –
OC(Cn1cncn1)Cn1c2ccccc2c2cc(Br)ccc21 (centres undefined) | Active | Active | Active | Active | Active | Active | Active | Active | Active | Active | Active | –
